Measured values collected from several papers.
Kir1 channel protein: Kir1 channel protein (Aedes aegypti, UniProt L0EQS9)
MMP14: Matrix metalloproteinase-14 (MMP14, Homo sapiens, UniProt P50281)

SMILES | target | observed | action | technique | pH | setting | IC50
CC(C)(C)c1cc(Cc2cc(C(C)(C)C)c(O)c(C(C)(C)C)c2)cc(C(C)(C)C)c1O | Sarcoplasmic/endoplasmic reticulum calcium ATPase 1 (ATP2A1, Oryctolagus cuniculus, UniProt P04191) | ATPase activity | inhibitor | absorbance | pH 7.3 |  | 17000 nM
O=[N+]([O-])c1ccc(N2CCN(S(=O)(=O)c3ccc(F)cc3)CC2)cc1NCc1ccccn1 | Kir1 channel protein | ion flux | inhibitor |  |  |  | 800 nM
Cc1noc(-c2cc3cc(-c4nc(C(N)=O)[nH]c4C)ccc3[nH]2)n1 | MMP14 | enzyme activity | inhibitor |  |  |  | > 28000 nM
O=C(Oc1nsnc1N1CCC2CCCCC2C1)N1CCCCC1 (centres unmarked) | Monoacylglycerol lipase ABHD6 (ABHD6, Homo sapiens, UniProt Q9BV23) | enzyme activity | inhibitor | fluorescence |  | lysate | 560 nM
Cc1noc(-c2cc3cc(-c4nc(C(=O)NCc5ccncc5)[nH]c4C)ccc3[nH]2)n1 | MMP14 | enzyme activity | inhibitor |  |  |  | > 20000 nM
O=C(c1cc(O)c(O)c([N+](=O)[O-])c1)c1ccccc1F | Catechol O-methyltransferase (COMT, Sus scrofa, UniProt Q99028) | enzyme activity | inhibitor |  |  |  | 28 nM
Cn1nc(C(=O)NCc2ccc(C(=O)O)cc2)cc1-c1ccc2[nH]c(-c3cccnc3)cc2c1 | MMP14 | enzyme activity | inhibitor |  |  |  | > 20000 nM
CS(=O)(=O)N1CCN(c2ccc([N+](=O)[O-])c(NCc3cccnc3)c2)CC1 | Kir1 channel protein | ion flux | inhibitor |  |  |  | 44000 nM
COc1cc2c(NC3CCN(C)CC3)nc(N3CCCN(C)CC3)nc2cc1OCCOCCN(C)C | Lysine-specific demethylase 4E (KDM4E, Homo sapiens, UniProt B2RXH2) | enzyme activity | inhibitor |  |  |  | > 57000 nM
COc1ccc(F)cc1C(=O)NCc1ccc(-c2nn([C@@H](C)C(F)(F)F)c(N)c2C(N)=O)cc1 | Tyrosine-protein kinase BTK (BTK, Homo sapiens, UniProt Q06187, C481S) | phosphorylation in cells | inhibitor |  |  |  | 8.1 nM
O=[N+]([O-])c1ccc(N2CCN(S(=O)(=O)c3ccc(F)cc3)CC2)cc1NCc1ccncc1 | Kir1 channel protein | ion current | inhibitor | patch clamp |  |  | 49.7 nM
C=CC(=O)Nc1cc(Nc2nccc(Nc3cc(Cl)c(F)cc3C(C)(C)O)n2)c(OC)cc1N1CC[C@@H](N(C)C)C1 | Tyrosine-protein kinase BTK (BTK, Homo sapiens, UniProt Q06187) | enzyme activity | inhibitor |  |  | with preincubation | 213 nM
N#Cc1ccc(N2CCN(S(=O)(=O)c3ccc(Cl)cc3)CC2)cc1NCc1ccncc1 | Kir1 channel protein | ion current | inhibitor | patch clamp |  |  | 39 nM
Cc1cc(O)cc(C)c1C[C@H](NC(=O)[C@@H]1CCCN1C(=O)[C@H](CCCNC(=N)N)NC(=O)[C@H](CCCNC(=N)N)N(C)C(=O)CNC(=O)[C@@H](CO)NC(=O)CNC(=O)[C@H](Cc1cn(CCNC(=O)[C@H](CCCNC(=N)N)NC(=O)[C@H](CC(C)C)NC(=O)C2OC2C(=O)O)nn1)NC(=O)CN1CCN(CC(=O)O)CCN(CC(=O)O)CCN(CC(=O)O)CC1)C(=O)N[C@H](C(=O)N[C@@H](CC(C)C)C(=O)O)C(C)(C)C (mixture of isomers) | Neurotensin receptor type 1 (NTSR1, Homo sapiens, UniProt P30989) | ligand displacement |  | radioligand |  |  | 73 nM
CC1=CC(=O)C(C(C)C)=CC1=O | Cytochrome P450 2E1 (CYP2E1, Homo sapiens, UniProt P05181) | enzyme activity | inhibitor | HPLC |  |  | 97000 nM
N#Cc1ccc(N2CCN(S(=O)(=O)c3ccc(F)cc3)CC2)cc1NCc1ccncc1 | Kir1 channel protein | ion flux | inhibitor |  |  |  | 361 nM
CN1CCN(c2ccc(Nc3ncc4cc(C#N)c(=O)n(C5CCCC5)c4n3)cc2)CC1 | Ribosomal protein S6 kinase alpha-5 (RPS6KA5, Homo sapiens, UniProt O75582) | enzyme activity | inhibitor |  |  |  | 9210 nM
